Screens deposited in PubChem BioAssay by several laboratories.
The entries come from a sample that favours hits as a whole.
ALR H2O2 inh: blocks human ALR sulfhydryl oxidase activity; purified ALR, DTT oxidation, H2O2 HRP-luminol luminescence; inhibition, % (no concentration beside the values); 290,000 tested, 3.8% active; AID 485317;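 active = mean replicate inhibition above about 79%, with every replicate also reaching it, limit read from the data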
Target sequence (P55789 whole entry, looked up): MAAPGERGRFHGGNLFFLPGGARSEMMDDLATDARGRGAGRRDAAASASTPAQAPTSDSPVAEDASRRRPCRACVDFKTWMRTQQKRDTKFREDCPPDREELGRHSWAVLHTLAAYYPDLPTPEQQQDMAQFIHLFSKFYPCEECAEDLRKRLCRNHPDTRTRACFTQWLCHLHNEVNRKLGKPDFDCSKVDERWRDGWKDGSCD
N-glyco inh: N-linked glycosylation inhibition; D54 ERlucT glycosylation luciferase reporter, 24 h; percent of 100 nM tunicamycin response; reporter increase, % at 12.5 µM; 360,000 tested, 0.23% active; AID 588692;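 active = mean luciferase reporter signal, scaled so untreated is 0 and the glycosylation-blocking control 100, at or above a set limit in every replicate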;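 note: luciferase carries N-glycosylation sites so blocking glycosylation raises the light; 0% = median of neutral control wells and 100% = median of 100 nM tunicamycin wells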
T cell HTS: modulates CD8 T cell binding to vesicles | response (vesicle binding), % at 7 µM | 330,000 tested, 0.068% active | 2C CD8+ T cell-vesicle binding, flow cytometry; active compounds read low;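 active = response, share of CD8 T cells binding vesicles, and their 90th percentile fluorescence all below set limits, cut at about 80% in these data, passing the limit was not always enough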;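 note: values below 100% mean blocked vesicle binding to the CD8+ T cells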
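Incubation: binding step 1.5 h, 37 °C, antibody labelling 20 min, ice; system: murine 2C transgenic CD8+ T lymphocytes; technique: cytometric PE anti-B7-1 and Alexa647 anti-CD8 signals after 1% paraformaldehyde fixation; also added: QL9-charged Drosophila Ld/ICAM-1/B7-1 vesicles; control set: naked versus QL9-loaded vesicles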
* hit, by the source's call.

For CC(C)NC(=O)CSc1nccc(-c2cccs2)n1 the results were ALR H2O2 inh -6, N-glyco inh 2 and T cell HTS 392.
Screening S=C1NC2(CCCCC2)NN1c1ccccc1 returned ALR H2O2 inh 98*, N-glyco inh 3 and T cell HTS 732.
For N#C/C(=C\c1ccc(C#N)cc1)C(=O)N1CCCC1 the results were ALR H2O2 inh 22, N-glyco inh 1 and T cell HTS 207.
`Cc1ccc(-c2csc(N3CCC(C(N)=O)CC3)n2)cc1` gave ALR H2O2 inh 31, N-glyco inh 1 and T cell HTS 459.
`COc1ccc(N(C)S(=O)(=O)c2cccc(C(=O)Nc3nnc(C)s3)c2)cc1` gave ALR H2O2 inh -4, N-glyco inh -1 and T cell HTS 373.
CC(C)c1ccc(NC2CCCN(C(=O)c3n[nH]c4c3CCC4)C2)cc1 (stereo not drawn) was read as ALR H2O2 inh 99*, N-glyco inh 0 and T cell HTS 350.
`COc1cc([N+](=O)[O-])ccc1NC(=O)COC(=O)C1=NN(c2ccccc2)C(=O)CC1` gave ALR H2O2 inh -1, N-glyco inh -1 and T cell HTS 345.
`CC(C)(O)C#Cc1ccc(CN2CCC(n3nccc3NC(=O)C3CC3)CC2)cc1` gave ALR H2O2 inh 1, N-glyco inh 1 and T cell HTS 285.
`N#Cc1c(-c2ccccc2)nc(SCC(=O)Nc2ccccc2)[nH]c1=O` gave ALR H2O2 inh 98*, N-glyco inh 2 and T cell HTS 481.
Cc1cc(C(=O)O)ccc1-c1ccc(/C=C2\SC(=O)N(CC(=O)Nc3ccc4c(c3)OCO4)C2=O)o1 was read as ALR H2O2 inh -16, N-glyco inh -2 and T cell HTS 894.
CN(c1ccccc1C(=O)N1CCCC1)S(C)(=O)=O was read as ALR H2O2 inh -12, N-glyco inh 0 and T cell HTS 191.
For CCOc1ccc(C2=CSC3=NCCN23)cc1Cl the results were ALR H2O2 inh 4, N-glyco inh 4 and T cell HTS 201.
CC(C)(C)C(=O)/C=C/Nc1ccccc1O was read as ALR H2O2 inh 99*, N-glyco inh -1 and T cell HTS 192.
CNc1nc(-c2ccccc2)nnc1C(F)(F)F was read as ALR H2O2 inh 0, N-glyco inh 0 and T cell HTS 347.
COc1cccc(/C=C2\C(=O)C(=O)c3ccccc32)c1 was read as ALR H2O2 inh 100*, N-glyco inh 3 and T cell HTS 228.
Screening C[C@@H](NC(=O)c1nc[nH]c1C(=O)NCC(=O)OCc1ccccc1)c1ccccc1 returned N-glyco inh 2 and T cell HTS 586.
For CCC(c1nnnn1Cc1ccc2c(c1)OCO2)N1CCN(CC)CC1 (stereo not drawn) the results were ALR H2O2 inh 0, N-glyco inh -1 and T cell HTS 400.
For N#C/C(=C\c1cccnc1)C(=O)Nc1ccc(C(=O)O)cc1 the results were ALR H2O2 inh 54, N-glyco inh 0 and T cell HTS 388.
`CN(C(=S)NC(=O)C1CC1)c1ccc(O)cc1` gave ALR H2O2 inh 97*, N-glyco inh 1 and T cell HTS 482.
`O=C(NCCC(=O)N1CCN(S(=O)(=O)c2ccccc2)CC1)c1ccc(Br)cc1` gave ALR H2O2 inh -2, N-glyco inh 0 and T cell HTS 384.
CC(=O)Nc1ccc(S(=O)(=O)N(C)c2ccccc2)cc1 was read as ALR H2O2 inh 1, N-glyco inh 0 and T cell HTS 250.
Cc1ccc(N(C)S(=O)(=O)c2c(C)noc2/C=C/N(C)C)cc1 was read as ALR H2O2 inh -5, N-glyco inh -2 and T cell HTS 310.
Cc1noc(C)c1S(=O)(=O)Nc1ccc(C(=O)N2CCC(C)CC2)cc1 was read as ALR H2O2 inh 0 and T cell HTS 423.
For COc1cc(OC)cc(C(=O)N/N=C(\C)CC(=O)Nc2ccccn2)c1 the results were ALR H2O2 inh 4, N-glyco inh 3 and T cell HTS 239.
`Cn1c(CN2CCN(c3ccc(Cl)cc3)CC2)nc2ccccc21` gave ALR H2O2 inh 3, N-glyco inh 1 and T cell HTS 302.
Screening O=C(COc1ccccc1[N+](=O)[O-])NCC1(N2CCOCC2)CCCCC1 returned ALR H2O2 inh 12, N-glyco inh -2 and T cell HTS 290.
CC(N=C1NS(=O)(=O)c2ccccc21)c1ccccc1 (stereo not drawn) was read as ALR H2O2 inh -4, N-glyco inh 3 and T cell HTS 275.
For c1cc2c(c(NCc3ccncc3)c1)CCCC2 the results were ALR H2O2 inh 99*, N-glyco inh -1 and T cell HTS 202.
Clc1cccc(N/N=C/c2ccc(N3CCOCC3)cc2)c1 was read as ALR H2O2 inh -21, N-glyco inh 1 and T cell HTS 359.
O=C(O)c1cccc(S(=O)(=O)N(Cc2ccccc2)c2ccc(Cl)cc2)c1 was read as ALR H2O2 inh 53, N-glyco inh -1 and T cell HTS inactive.
Screening Cc1c(Cl)c(-c2n[nH]c(=S)n2CC(C)C)nn1C returned ALR H2O2 inh 93*, N-glyco inh 1 and T cell HTS 91.
Screening Cc1ccc2c(c1)C(=O)N1[C@H]3c4ccccc4OC[C@@H]3[C@H](c3ccccc3)[C@]1(C)C(=O)N2 returned ALR H2O2 inh 4, N-glyco inh 31* and T cell HTS 176.
For Nc1nonc1C(=Nc1ccccc1)NO the results were ALR H2O2 inh 53, N-glyco inh 1 and T cell HTS 224.
For O=C(COc1ccc(Br)cc1)NCCNC(=O)c1ccccn1 the results were ALR H2O2 inh -3 and T cell HTS 260.
O=C(Cc1ccccc1)NCCSCc1ccco1 was read as ALR H2O2 inh 7, N-glyco inh 0 and T cell HTS 348.
COc1ccc(N)cc1NC(=O)CN1CCCC1 was read as ALR H2O2 inh 97*, N-glyco inh 1 and T cell HTS 221.
CC(NC(=O)C1CCC(C)(C(=O)O)C1(C)C)c1ccccc1 (stereo not drawn) was read as ALR H2O2 inh 18, N-glyco inh 1 and T cell HTS 234.
`Cc1cc(N)n2ncc(-c3ccccc3)c2n1` gave ALR H2O2 inh 90*, N-glyco inh -1 and T cell HTS 204.
C=CC[C@@H]1C=C(C)C[C@H](C)C[C@H](OC)[C@H]2O[C@@](O)(C(=O)C(=O)N3CCCC[C@H]3C(=O)O[C@H](/C(C)=C/[C@@H]3CC[C@@H](O)[C@H](OC)C3)[C@H](C)[C@@H](O)CC1=O)[C@H](C)C[C@@H]2OC was read as ALR H2O2 inh -14 and T cell HTS 367.
For COc1cc(/C=N/NC(=O)c2ccc(NS(=O)(=O)c3cccs3)cc2)cc(OC)c1O the results were ALR H2O2 inh 98*, N-glyco inh -1 and T cell HTS 80*.
